{"source": "paper PMC3082000", "about": "(Bioorganic & medicinal chemistry letters, 2010)", "key": {"[1]": {"test": "solubility", "format": "physicochemical"}, "[2]": {"target": "T1, M1 (Rattus norvegicus, UniProt P08482)", "T1 sequence (P08482 1-460)": "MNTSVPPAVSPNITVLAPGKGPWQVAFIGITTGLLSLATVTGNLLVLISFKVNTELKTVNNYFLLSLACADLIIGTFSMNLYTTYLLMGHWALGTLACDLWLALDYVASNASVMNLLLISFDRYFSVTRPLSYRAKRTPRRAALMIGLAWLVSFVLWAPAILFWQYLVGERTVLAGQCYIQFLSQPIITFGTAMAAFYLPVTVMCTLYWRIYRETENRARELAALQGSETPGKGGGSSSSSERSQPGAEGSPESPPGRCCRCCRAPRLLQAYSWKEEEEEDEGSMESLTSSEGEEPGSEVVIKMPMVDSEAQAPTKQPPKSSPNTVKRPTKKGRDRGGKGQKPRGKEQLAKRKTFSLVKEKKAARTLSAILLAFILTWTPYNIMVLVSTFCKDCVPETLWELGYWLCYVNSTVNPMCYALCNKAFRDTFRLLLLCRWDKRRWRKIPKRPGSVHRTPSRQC", "test": "real-time cell-based calcium-mobilization assay, M1 PAM"}, "[3]": {"test_system": "M2-M5", "test": "counter-screening against M2-M5", "format": "cell-based", "conditions": "read-out: M2-M5 EC50; selectivity counter-screen"}, "[4]": {"test_system": "TREx293-hM1 cells", "test": "APP processing: M1-stimulated APPsα release, Western blot", "format": "cell-based, human", "conditions": "for APPsα release, in combination with low dose CCh: 2 μM with 100 nM CCh", "how_it_was_run": "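Stable human M1-overexpressing TREx293 cells, plated 2 days before use, were pretreated 15 min with 2 μM test compound or DMSO. Carbachol (100 nM or 10 μM) was then added, and medium was conditioned 1 h at 37°C. Endogenous APPsα in conditioned medium was detected by Western blot.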"}, "[5]": {"test_system": "biogenic amines (D2, H-HT2B, etc…)", "test": "Lead Profile screen at Ricerca, radioligand binding"}, "[6]": {"test_system": "M1-M5", "test": "Lead Profile screen at Ricerca, orthosteric binding"}, "[7]": {"conditions": "cited from earlier work"}, "[8]": {"target": "T1, M1", "conditions": "cited from earlier work"}}, "data": [{"smiles": "Cc1cc(NC(=O)CS(=O)(=O)c2cn(Cc3cccc(Br)c3)c3ccccc23)no1", "note": "[13g]", "values": [{"measurement": "solubility", "setting": "[1]", "value": "poor"}]}, {"smiles": "CCC(C)n1cc(-c2cccc(Cn3cc(S(=O)(=O)CC(=O)Nc4cc(C)on4)c4ccccc43)c2)cn1", "note": "(stereo not drawn) [14c]", "values": [{"measurement": "M1 EC50", "setting": "[2]; average of at least three independent determinations", "value": "inactive"}]}, {"smiles": "Cc1cc(NC(=O)CS(=O)(=O)c2cn(Cc3cccc(-c4cn[nH]c4)c3)c3cc(F)cc(F)c23)no1", "note": "[15e]", "values": [{"measurement": "EC50", "setting": "[3]", "value": "> 30", "unit": "µM"}]}, {"smiles": "Cc1cc(NC(=O)CS(=O)(=O)c2cn(Cc3cc(Br)ccc3F)c3ccccc23)no1", "note": "[15j, 2-((1-(5-bromo-2-fluorobenzyl)-1H-indol-3-yl)sulfonyl)-N-(5-methylisoxazol-3-yl)acetamide]", "values": [{"measurement": "EC50", "setting": "[3]", "value": "> 30", "unit": "µM"}, {"measurement": "APPsα release, in combination with low dose CCh", "setting": "[4]; TREx293-hM1 cells, listed as ML169", "value": "potentiates the CCh-mediated non-amyloidogenic APPsα release to the same degree as 10 μM CCh"}, {"measurement": "APPsα release, in combination with low dose CCh", "setting": "[4]; TREx293-hM1 cells, listed as VU04505652", "value": "potentiates the CCh-mediated non-amyloidogenic APPsα release"}, {"measurement": "APPsα release, compound alone", "setting": "[4]; 2 μM, TREx293-hM1 cells", "value": "no effect"}, {"measurement": "selectivity versus the biogenic amines", "setting": "[5]", "value": "selective"}, {"measurement": "improvement in potency", "setting": "[2]; relative to the non-fluorinated bromine analog", "value": "~3", "unit": "fold"}, {"measurement": "orthosteric binding at M1-M5", "setting": "[6]", "value": "no orthosteric binding"}]}, {"smiles": "C[N+](C)(C)CCOC(N)=O", "note": "[carbachol, reference compound]", "values": [{"measurement": "soluble APP (APPsα)", "setting": "[4]; 100 nM", "value": "modest increase"}, {"measurement": "soluble APP (APPsα)", "setting": "[4]; 10 μM", "value": "significant increase"}]}, {"smiles": "Cn1cc(-c2ccc(CN3C(=O)C(=O)c4ccccc43)c(F)c2)cn1", "note": "[compound 3]", "values": [{"measurement": "brainAUC/plasmaAUC", "setting": "[7]", "value": "~0.1"}, {"measurement": "efficacy (% ACh Max)", "setting": "[8]", "value": 60, "unit": "% ACh Max"}]}, {"smiles": "Cc1cc(NC(=O)CS(=O)(=O)c2cn(Cc3ccccc3Cl)c3ccccc23)no1", "note": "[compound 7]", "values": [{"measurement": "EC50", "setting": "[3]", "value": "> 30", "unit": "µM"}]}]}
